# DENV2 CPE rescue – inhibitors of DENV2 cytopathic effect | AID 651640 | DENV2-infected cells, cytopathic effect rescue, plate reader | CPE inhibition, % at 9.99 µM | 350,000 compounds, 1.7% hits; in the data active means CPE inhibition above about 20%, passing the limit was not always enough; inconclusive means no clear call, values can overlap the other calls; tested in BHK-21 cells;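 further: 0% = median of neutral control wells and 100% = median of positive control wells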
# SIRT5 block – sirtuin-5 (human) deacylase inhibition. Q9NXA8. Purified SirT5, succinyl-peptide AMC, trypsin-coupled fluorescence. inhibition, % at 15 µM. 330,000 compounds, 1.1% hits. AID 652115; in the data active means inhibition above about 15%; inconclusive means no clear call, values can overlap the other calls
# E-selectin induc – E-selectin induction on HUVECs | P16581 | HUVEC E-selectin immunofluorescence imaging; normalized: neutral wells 0, TNF-alpha wells 100 | activation, % at 7.58 µM | 260,000 compounds, 0.37% hits | AID 686992;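 active means mean E-selectin-positive cell signal at least 10% of the positive control, reached in at least 60% of replicates, without over 20% cell loss; inconclusive means no rule given, readout overlaps actives, possibly toxicity-flagged; inactive means the rest, including those meeting only one limit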
# Target sequence (P16581 whole entry, looked up): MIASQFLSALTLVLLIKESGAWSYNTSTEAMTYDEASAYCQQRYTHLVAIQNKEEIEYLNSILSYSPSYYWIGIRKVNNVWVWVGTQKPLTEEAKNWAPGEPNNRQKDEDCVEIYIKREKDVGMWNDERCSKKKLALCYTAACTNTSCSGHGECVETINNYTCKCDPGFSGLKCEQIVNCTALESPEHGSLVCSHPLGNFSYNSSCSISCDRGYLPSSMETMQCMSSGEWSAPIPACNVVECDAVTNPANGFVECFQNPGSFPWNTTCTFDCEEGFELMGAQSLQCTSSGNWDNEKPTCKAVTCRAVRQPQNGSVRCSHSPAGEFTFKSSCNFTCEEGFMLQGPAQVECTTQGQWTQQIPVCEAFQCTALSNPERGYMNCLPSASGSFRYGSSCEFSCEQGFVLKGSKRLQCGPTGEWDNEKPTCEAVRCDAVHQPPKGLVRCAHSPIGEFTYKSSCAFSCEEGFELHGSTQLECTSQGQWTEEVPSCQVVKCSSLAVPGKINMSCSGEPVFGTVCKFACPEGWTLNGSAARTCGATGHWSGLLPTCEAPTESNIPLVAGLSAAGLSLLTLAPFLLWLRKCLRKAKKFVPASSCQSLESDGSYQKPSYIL
#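 Assay system: HUVEC, human umbilical vein endothelial cells / Amount: 3,000 HUVEC/well / Controls: TNF-alpha positive control, DMSO neutral control / Compound dosing: single concentration / Medium: EGM-2 over gelatin coat / Evaluation: percent E-selectin-positive cells / Signal: immunofluorescence imaging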
# * hit, by the source's call; ? = inconclusive; / = no result shown; ! = repeats disagree. Sampled rows, rich in hits. Any-hit rate of the full collection: about 2.9%.
SMILES,DENV2 CPE rescue,SIRT5 block,E-selectin induc
COc1ccc(NC(=O)C2CC(=O)N(C)C(=Nc3ccc4c(c3)OCO4)S2)cc1 (centres undefined),6.6,-2.5,/
NC(=O)[C@@H]1CC2(CC(c3cccc(NC(=O)COc4ccc(Cl)cc4)c3)=NO2)CN1C(=O)COc1ccc(Cl)cc1 (some centres undefined),?,/,0.0
C[C@H](CO)N1C[C@H](C)[C@@H](CN(C)CC2CC2)Oc2ccc(NS(=O)(=O)c3cccs3)cc2C1=O,10.4,-5.8,0.2
CCOC(=O)C1(CCOc2ccccc2)CCN(CCCn2cccn2)CC1,-4.2,-3.2,/
Cc1cccc(-c2ccc([C@H]3[C@H]4CN(S(=O)(=O)c5cccc(F)c5)CC(=O)N4[C@H]3CO)cc2)c1,8.4,19.1*,-0.7
CC1(C)CC(=O)C=C(c2cccc(OC(=O)c3ccc(Br)cc3)c2)C1=O,-2.4,1.3,-0.6
CCC1CN(S(=O)(=O)c2ccc3c(c2)NC(=O)CC(=O)N3)c2cc(Cl)ccc2O1 (centres undefined),22.7*,-4.3,3.2
COCC(=O)N1CC2(C1)[C@H](c1ccccc1)[C@@H](CO)N2C(=O)NC1CCCC1,9.8,-0.4,0.0
CN(C(=O)COC(=O)c1n[nH]c2ccccc12)c1ccccc1,/,9.0,/
C[C@@H]1CCCCO[C@H](CN(C)C(=O)Nc2ccc(C(F)(F)F)cc2)[C@H](C)CN([C@@H](C)CO)C(=O)c2cc(NS(=O)(=O)c3ccc(Cl)cc3)ccc2O1,-3.1,11.8,0.8
COc1ccc(C#Cc2ccc3c(c2)[C@]2(C(=O)N3)[C@H](C(N)=O)[C@H]3C(=O)O[C@H](c4ccccc4)[C@H](c4ccccc4)N3[C@@H]2c2ccc(O)cc2)cc1,-1.6,7.6,/
COc1ccc(NC(=O)N(C)C[C@H]2Oc3ccc(NC(=O)CCCCCC(=O)Nc4ccccc4N)cc3C(=O)N([C@H](C)CO)C[C@@H]2C)cc1,-8.7,5.3,/
COc1cc(OC)cc(N(C(=O)CNC(=O)c2cccs2)C(C(=O)NCC2CCCO2)c2ccc(OC)c(OC)c2)c1 (centres undefined),-0.2,1.3,/
C/C=C/c1ccc(C2[C@@H]3CN(C(=O)Nc4ccccc4F)C[C@H]2N3)cc1 (some centres undefined),?,/,0.1
Cc1cc(C)c2c(NC(=S)NC(=O)c3ccccc3)nn(C)c2n1,-7.6,-1.4,0.5
CCCN(C)C[C@@H]1Oc2ncc(C#CC3CCCCC3)cc2C(=O)N([C@H](C)CO)C[C@H]1C,0.5,9.2,-0.1
CCC/C(C#CCCN1C(=O)c2ccccc2C1=O)=C1/c2ccccc2C(=O)N1c1ccccc1,78.7*,-0.5,0.1
CCOC(=O)C1=NOC(CNC(=O)c2ccccc2Cl)C1 (centres undefined),-2.3,-1.6,/
Cc1ccc(S(=O)(=O)Nc2cccc3c2O[C@@H](CN(C)Cc2ccc4c(c2)OCO4)[C@@H](C)CN([C@H](C)CO)C3=O)cc1,4.0,15.0*,0.7
CC1(C)CC(=O)C(N=Nc2ccc(-c3ccccc3)cc2)=C(O)C1,6.9,-3.5,2.9
COc1ccc(-n2c(=S)[nH]c3cc(C(=O)NCCCN4CCOCC4)ccc3c2=O)cc1OC,-1.4,-0.7,/
CCC(c1nnnn1C(C)(C)C)N1CCN(Cc2ccccc2OC)CC1 (centres undefined),-1.9,16.6*,/
Cc1ccc(S(=O)(=O)N[C@H]2C=C[C@H](CC(=O)NCc3ccncn3)O[C@H]2CO)cc1,15.6,-1.4,0.1
COc1ccc(NC(=O)/C=C/c2ccc(Br)o2)cn1,0.7,33.8*,0.5
O=C(Cc1ccccn1)NCC[C@@H]1CC[C@@H](NC(=O)c2ccccc2F)[C@H](CO)O1,-0.8,-0.9,-0.6
SMILES,DENV2 CPE rescue,SIRT5 block,E-selectin induc
Cc1ccc([N+](=O)[O-])c(OCCN2CCc3ccccc3C2)c1,2.3,-2.7,0.1
CCCNC(=O)C[C@@H]1CC[C@H]2[C@@H](COc3ccc(NC(=O)c4cccc(OC)c4)cc3C(=O)N2C)O1,46.0*,-2.3,0.0
CN1CCCN=C1/C=C/c1cccs1,73.9*,-1.5,-0.9
CCN(CC)C(=O)CSc1nc(-c2ccccc2)cc(=O)[nH]1,-4.8,-3.3,0.1
CC(C)(C)OC(=O)N1CCC(NC(=O)c2[nH]cnc2C(=O)Nc2ccc(Cl)cc2)CC1,-9.6,-1.0,0.0
C[C@@H]1CCCCO[C@H](CN(C)S(=O)(=O)c2ccccc2)[C@H](C)CN([C@H](C)CO)C(=O)c2cc(NS(=O)(=O)c3ccc(Cl)cc3)ccc2O1,7.2,6.2,0.2
C/C=C/c1ccc([C@H]2[C@@H](CO)N[C@@H]2CN(C(=O)c2ccccc2F)C(C)C)cc1,-3.5,-5.7,-0.3
O=C(NCCNC(=O)c1ccccc1F)c1ccccn1,-3.3,15.7*,0.0
Cc1cccc(-c2ccc([C@H]3[C@@H](CO)N4C(=O)CN(S(=O)(=O)c5cccc(F)c5)C[C@@H]34)cc2)c1,?,17.1*,-0.5
CC[n+]1ccc(/C=C/c2ccc(N(C)C)cc2)c2ccccc21,-0.9,3.8,114.6*
CCCCn1c(N)c(N(CC(C)C)C(=O)c2cccc(S(=O)(=O)N(C)c3ccc(C)cc3)c2)c(=O)[nH]c1=O,-0.5,6.2,-0.2
CCCNC(=O)C[C@H]1CC[C@@H]2[C@H](COc3ccc(NC(=O)c4cccc(C(F)(F)F)c4)cc3C(=O)N2C)O1,/,/,0.4
Nc1ncnc2c1nc(N1CCCCC1)n2[C@@H]1O[C@H](CO)[C@@H](O)[C@H]1O,/,-5.6,0.0
CCOC(=O)C1=C(CC)Nc2ccccc2N/C1=N\S(=O)(=O)c1cc(Br)ccc1Br,/,1.6,/
C[C@H](CO)N1C[C@H](C)[C@@H](CN(C)S(=O)(=O)c2cn(C)cn2)Oc2ccc(NC(=O)c3ccncc3)cc2CC1=O,1.2,-4.1,10.9
C[C@H](CO)N1C[C@H](C)[C@@H](CN(C)C(=O)Nc2cccc3ccccc23)Oc2c(NC(=O)Nc3ccc(C(F)(F)F)cc3)cccc2C1=O,-11.5,-4.5,0.5
COc1ccc(NC(=O)N(C)C[C@H]2OCCCC[C@H](C)Oc3ccc(NC(=O)c4ccncc4)cc3C(=O)N([C@@H](C)CO)C[C@@H]2C)cc1,49.0*,/,-0.2
c1ccc(Cc2noc(CN3CCN(Cc4ccc5c(c4)OCO5)CC3)n2)cc1,-4.7,-0.4,/
COc1ccccc1NC(=O)/C(=C\c1cccnc1)NC(=O)c1ccccc1,-0.9,-1.7,/
OC(CNCCC1C=Nc2ccccc21)Cn1c2ccc(Cl)cc2c2cc(Cl)ccc21 (centres undefined),/,/,3.1
Cc1cccc(NC(=O)Nc2ccc3c(c2)C(=O)N(C)[C@@H]2CC[C@@H](CC(=O)O)O[C@@H]2CO3)c1,/,5.9,0.0
COc1ccccc1NC(=O)N1CCN(C(=O)Nc2ccccc2OC)CC1,-3.4,5.1,/
Cc1cc(O)cc(=O)n1-c1cccc(F)c1,1.2,/,-0.3
C[C@H](CO)N1C[C@H](C)[C@H](CN(C)C)Oc2ncc(C#CC3CC3)cc2C1=O,101.5*,0.2,0.2
C[C@H](NC(=O)[C@@H]1CCCN1C(=O)OC(C)(C)C)c1ccccc1,76.0*,-2.7,-0.1
CC(C)(C)c1ccc(C(=O)O/N=C(\N)c2ccccc2)cc1,-5.1,0.4,0.2
Cc1ccccc1C(=O)NCCNC(=O)c1ccccn1,?,3.4,2.3
COc1ccc(S(=O)(=O)Nc2ccccc2N2CCOCC2)cc1[N+](=O)[O-],-2.8,-1.7,13.0

# Bioassay records (PubChem BioAssay)
